Values after ≈ are worked out from the molar mass of the structure shown.
Test system: Mycobacterium tuberculosis
Assay: Antitubercular activity against Mycobacterium tuberculosis H37Rv ATCC 27294 by microplate alamar blue assay
Type: functional
Procedure, shortened: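 Resazurin-based (Alamar Blue) colorimetric redox indicator used to assess growth of M. tuberculosis H37Rv. MIC (µg/mL) is taken as the lowest drug concentration that prevents a colour change from blue (no growth) to pink (growth).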

Molecule `Cc1c(C(=O)N/N=C/c2ccccc2)nnn1Nc1ccc(Br)cc1` has an MIC greater than 100 µg/mL.

Work on `Cc1c(C(=O)N/N=C/c2ccccc2)nnn1Nc1ccc(F)cc1` yielded an MIC greater than 100 µg/mL.

`Cc1c(C(=O)N/N=C/c2ccc(Br)s2)nnn1Nc1ccc(Br)cc1` gave an MIC greater than 100 µg/mL.

`Cc1c(C(=O)N/N=C/c2ccc(Br)s2)nnn1Nc1ccc(F)cc1` was tested, and the MIC was greater than 100 µg/mL.

`Cc1c(C(=O)N/N=C/c2ccco2)nnn1Nc1ccc(Br)cc1` gave an MIC of 25.5 µg/mL (≈ 65.5 µM).

`Cc1c(C(=O)N/N=C/c2ccco2)nnn1Nc1ccc(F)cc1` showed an MIC of 12.5 µg/mL (≈ 38.1 µM).

Work on `Cc1c(C(=O)N/N=C/c2ccc([N+](=O)[O-])o2)nnn1Nc1ccc(Br)cc1` yielded an MIC of 6.25 µg/mL (≈ 14.4 µM).

With `Cc1c(C(=O)N/N=C/c2ccc([N+](=O)[O-])o2)nnn1Nc1ccc(F)cc1` the MIC was 5 µg/mL (≈ 13.4 µM).

`Cc1c(C(=O)N/N=C/c2ccc([N+](=O)[O-])o2)nnn1Nc1ccccc1` showed an MIC of 2.5 µg/mL (≈ 7.04 µM).

Work on `Cc1c(C(=O)N/N=C/c2ccc(Br)s2)nnn1Nc1ccccc1` yielded an MIC of 12.5 µg/mL (≈ 30.8 µM).

`Cc1c(C(=O)N/N=C/c2ccc([N+](=O)[O-])o2)nnn1Nc1ccc(Cl)cc1` gave an MIC of 5 µg/mL (≈ 12.8 µM).

With `Cc1c(C(=O)N/N=C/c2ccccc2)nnn1Nc1ccc(Cl)cc1` the MIC was greater than 100 µg/mL.

Molecule `Cc1c(C(=O)N/N=C/c2ccccc2)nnn1Nc1ccccc1` has an MIC greater than 100 µg/mL.

Molecule `Cc1c(C(=O)N/N=C/c2ccc(Br)s2)nnn1Nc1ccc(Cl)cc1` has an MIC greater than 100 µg/mL.

In the case of `Cc1c(C(=O)N/N=C/c2ccco2)nnn1Nc1ccc(Cl)cc1`, the MIC is reported as 12.5 µg/mL (≈ 36.3 µM).

Molecule `Cc1c(C(=O)N/N=C/c2ccco2)nnn1Nc1ccccc1` has an MIC of 5 µg/mL (≈ 16.1 µM).

`CC[C@@H](CO)NCCN[C@@H](CC)CO` [ETHAMBUTOL] showed an MIC of 2 µg/mL (≈ 9.79 µM).

For `CC(C)CCOc1ccc(NC(=S)Nc2ccc(OCCC(C)C)cc2)cc1` [TIOCARLIDE], the MIC was 2.5 µg/mL (≈ 6.24 µM).
